SUMO1-SIM PPI: alters human SUMO1 binding to SIM partners; 360,000 compounds, 0.33% hits; SUMO1 binding to a labelled peptide, TR-FRET, 1 h; inhibition, % at 20 µM; AID 602429; P63165; in the data active means inhibition above about 37%
Target sequence (P63165 whole entry, looked up): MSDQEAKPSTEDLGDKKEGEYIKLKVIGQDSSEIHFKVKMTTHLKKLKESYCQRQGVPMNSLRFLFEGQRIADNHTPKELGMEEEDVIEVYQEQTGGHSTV
STEP inh: STEP (human) phosphatase inhibition. AID 588621. inhibition, % at 20 µM. 360,000 compounds, 0.25% hits. recombinant STEP, OMFP fluorogenic substrate, fluorescence;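 active means inhibition at 20 µM, scaled per plate between control wells, above about 37%, limit read from the data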;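 further: 0% = DMSO with enzyme and substrate and 100% = substrate only without enzyme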
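System: isolated STEP enzyme; schedule: 20 min enzyme reaction at room temperature, protected from light; medium: Bis-Tris buffer pH 6.0, 2.5 mM DTT, 0.005% Tween 20; signal: fluorescence, 480/540 nm; dosing: single compound dose of 20 µM, 1% DMSO final; also added: OMFP substrate, 25 µM final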
LMPTP inh: blocks human LMPTP phosphatase | recombinant LMPTP-A, OMFP fluorogenic substrate, fluorescence intensity | AID 651560 | 360,000 compounds, 0.22% hits | P24666 | inhibition, % at 20 µM;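 active means compounds that cut the enzyme signal by at least half of the control window in the single-dose screen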;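 further: plate controls were DMSO wells with enzyme plus substrate for no effect and substrate without enzyme for full effect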
Target sequence (P24666 whole entry, looked up): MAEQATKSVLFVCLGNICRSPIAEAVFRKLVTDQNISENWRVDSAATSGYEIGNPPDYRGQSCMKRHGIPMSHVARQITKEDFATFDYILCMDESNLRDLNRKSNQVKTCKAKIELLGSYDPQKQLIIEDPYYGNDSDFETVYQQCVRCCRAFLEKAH
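Test system – LMPTP-A enzyme · Amount – LMPTP-A at 0.625 nM final in the reaction · Buffer or medium – Bis-Tris pH 6.0, DTT, detergent · Reagent – OMFP 400 µM · Doses – single 20 µM dose · Schedule – reaction 50 min, room temperature, dark · Detection – fluorescence intensity of OMFP turnover product · Evaluation – percent inhibition versus substrate-only and uninhibited controls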
DNMT1 block: blocks human DNA methyltransferase DNMT1. P26358. inhibition (reported as % activation of signal), % at 10 µM. DNMT1 molecular beacon, Hinp1I cleavage, fluorescence. 360,000 compounds, 0.83% hits; in the data active means inhibition above about 50%
Scp1 inh: inhibitors of human Scp-1 phosphatase; Q9GZU7; Recombinant Scp1, phosphopeptide, malachite green phosphate absorbance; inhibition, % at 20 µM; 340,000 compounds, 0.88% hits;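 active means inhibition above about 50% at 20 µM, limit read from the data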;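 further: plate controls were DMSO wells with enzyme for no effect and wells lacking enzyme for full effect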
Target sequence (Q9GZU7 76-261 limits assumed): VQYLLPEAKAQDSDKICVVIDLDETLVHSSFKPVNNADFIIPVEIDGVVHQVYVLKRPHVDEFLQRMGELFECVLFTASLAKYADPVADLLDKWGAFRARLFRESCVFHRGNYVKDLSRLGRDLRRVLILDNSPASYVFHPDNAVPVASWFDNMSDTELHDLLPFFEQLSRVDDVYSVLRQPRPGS
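Material: truncated SCP-1 phosphatase (76-261aa) / Buffer or medium: 50 mM Tris acetate pH 5.5, 0.005% Tween-20, 10 mM MgCl2 / Compound dosing: one concentration, 20 µM, with 1.0% DMSO / Incubation: 45 min room-temperature reaction, 5 min colour, 30 min stabiliser / Detection: colorimetric free-phosphate detection, absorbance 630 nm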
Scp1 confirm: confirmation of human Scp-1 phosphatase inhibitors. shares compounds with Scp1 inh. recombinant SCP-1 catalytic domain, phosphate release, malachite green absorbance. inhibition, % at 20 µM. 2,500 compounds, 61% hits. AID 540281;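 further: plate controls were DMSO with enzyme for no effect and buffer wells lacking enzyme for full effect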
Scp-1 MG ctr: counter-screen for Scp-1 inhibitors: colorimetric interference. shares compounds with Scp1 inh. Colorimetric interference counterscreen, malachite green absorbance 630 nm. apparent inhibition (interference), % at 20 µM. 2,500 tested, under 10 active;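 further: compounds added after enzyme reaction finished so only phosphate colour detection is probed; plate controls were DMSO wells with completed Scp-1 reaction for no effect and substrate wells lacking enzyme for full effect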
Scp-1 Tm shift: validation of human Scp-1 inhibitors by thermal shift binding. AID 540329. shares compounds with Scp1 inh. Recombinant SCP1, Sypro Orange thermal shift Tm. thermal shift relative to vanadate control, % at 40 µM. 1,500 compounds, 25% hits;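 active means substances whose mean melting-temperature shift, as a percentage of the reference inhibitor's shift, reaches about 5.3%, limit read from the data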;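 further: 0% = Tm of DMSO wells and 100% = Tm with sodium orthovanadate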
* marks the source's active call; other numbers are inactive results; x = not tested or not shown. Only some compounds are listed: those with a hit (about 1.7% of all), similar ones and a draw of the others.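 How the source made its calls, unless noted: active means inhibition of at least 30% at 20 µM; inactive means the rest.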

SMILES	SUMO1-SIM PPI	STEP inh	LMPTP inh	DNMT1 block	Scp1 inh	Scp1 confirm	Scp-1 MG ctr	others
CC(=C/C(=O)O)/C=C/c1ccc(Cl)o1	2.3	9.3	-1.1	105.8*	60.6*	53.8*	-15.1	Scp-1 Tm shift=1.0
NNC(=O)Cn1c(-c2ccccc2)cc(=O)n2ncnc12	2.3	-0.9	-1.8	2.5	69.2*	-6.2	-4.6
O=C(O)C1CC=CCC1C(=O)N1CCc2ccccc21 (stereo unspecified)	-2.0	4.7	1.2	33.1	52.4*	49.2*	0.3	Scp-1 Tm shift=0.1
CC(C)C(=O)Nc1ccc(-c2nc3cccnc3o2)cc1	-2.8	0.4	-0.9	1.2	-1.3	x	x
O=C(COC(=O)c1cncc(Br)c1)Nc1nnc(-c2ccccc2)o1	13.7	2.0	6.5	27.5	60.2*	70.6*	-12.0	Scp-1 Tm shift=6.1*
COc1ccc(Cn2c(C3CCCCC3)nc3c(c(=O)c4ccccc4n3C)c2=O)cc1	x	x	x	x	87.2*	54.7*	-9.5	Scp-1 Tm shift=-29.0
CC(=O)c1ccc(NC(=O)c2ccc(CNc3c(N4CCCC4)c(=O)c3=O)cc2)cc1	-0.5	1.5	0.3	1.2	-7.4	x	x
Cn1c(=O)c(=O)n(C)c2cc(N3CCCC3)c(NS(=O)(=O)c3ccc(Cl)cc3)cc21	9.2	5.0	0.0	-4.2	-2.4	x	x
O=C(N/N=C/c1cc([N+](=O)[O-])ccc1Cl)c1ccc2nc[nH]c2c1	19.5	1.6	-0.7	2.9	54.7*	28.1	-2.1
Cc1ccccc1OCCC(=O)OCC(=O)N1c2ccccc2NC(=O)C1(C)C	6.3	1.4	1.3	10.4	20.1	x	x
Cc1cc(C)n(-c2ccc(Oc3ccccc3)c(S(=O)(=O)O)c2)n1	0.7	37.0	3.9	28.4	64.8*	46.9*	-17.5	Scp-1 Tm shift=-4.1
O=C(O)CN1C(=O)/C(=C\c2cc(Br)ccc2OCc2ccccc2F)SC1=S	16.2	5.5	4.5	22.2	2.0	x	x
CC(Nc1ccc(F)cc1)=[N+](C)CCNS(=O)(=O)c1ccc(Cl)cc1	1.1	-1.0	-1.1	1.6	102.8*	88.7*	-10.9	Scp-1 Tm shift=-29.2
CC(=O)c1ccc(OCc2cn(CC(=O)c3ccc(O)cc3)nn2)c(C)c1	0.5	-0.4	0.3	40.3	x	x	x
CCOc1cc2[nH]c(=S)n(Cc3ccc(C(=O)NCCCN(CC)CC)cc3)c(=O)c2cc1OCC	11.3	-1.1	-0.1	-0.8	59.1*	-13.1	-10.9
O=C(CCCN1C(=O)/C(=C/c2ccccc2)SC1=S)Nc1ccc(C(=O)O)c(O)c1	-23.8	-0.1	2.7	-1.0	-7.9	x	x
CCn1cc(C(=O)NCc2ccco2)c(=O)c2cc(F)c(N3CCN(C(=O)c4ccco4)CC3)cc21	15.5	2.8	5.5	5.9	57.6*	36.9*	-10.9	Scp-1 Tm shift=-10.1
O=C(NC1CCCCC1)C(=O)c1c[nH]c2ccccc12	-3.4	-3.5	1.0	2.2	-6.7	x	x
Clc1cccc(Cc2c(-c3ccccc3)nc3ccc(Cl)cn23)c1	0.3	-0.1	0.0	9.2	x	x	x
CCOCCCN1CC(C(=O)NCCc2ccccc2)CC1=O (stereo unspecified)	0.2	0.3	0.0	1.8	-2.7	-14.1	-16.1
COCCNC(=O)C1c2ccccc2C(=O)N(CCOC)C1c1ccc(F)cc1 (stereo unspecified)	3.5	-0.7	4.4	-1.5	52.2*	3.5	-2.1
CCN(CC)c1ccc2nc3c4ccccc4c(=O)cc-3oc2c1	x	x	x	x	-0.9	x	x
CCCCC1(C)OC(=O)C(=Cc2ccc(SC)cc2)C(=O)O1 (stereo unspecified)	3.5	-1.2	0.0	5.6	3.1	x	x
C[C@H](CO)N1C[C@H](C)[C@@H](CN(C)Cc2ccc(Cl)c(Cl)c2)Oc2c(NS(=O)(=O)c3cn(C)cn3)cccc2C1=O	3.8	0.1	-1.6	-1.2	59.1*	-7.4	-16.7
CC(C)CC1Nc2ccc(C(=O)NCc3ccc4c(c3)OCO4)cc2NC1=O (stereo unspecified)	-5.2	-0.1	1.2	-1.0	-10.1	-4.6	-1.6
SMILES	SUMO1-SIM PPI	STEP inh	LMPTP inh	DNMT1 block	Scp1 inh	Scp1 confirm	Scp-1 MG ctr	others
CCOc1ccc(S(=O)(=O)NCCC(=O)N(C)Cc2cccs2)cc1	-1.7	1.4	-7.3	-0.6	-6.8	x	x
O=C(NC1CCSC1=O)c1ccccc1 (stereo unspecified)	3.1	-0.2	0.4	1.3	-3.4	x	x
O=C(N/N=C/c1cn(-c2ccccc2)nc1-c1ccc2c(c1)OCCO2)c1ccncc1	2.3	8.8	30.6	1.9	75.2*	57.2*	-14.5	Scp-1 Tm shift=-14.7
Cc1cccc(C)c1NC(=O)CN1C(=O)S/C(=C\c2cccn2-c2cccc(C(=O)O)c2)C1=O	-15.5	18.2	0.2	23.0	57.8*	81.0*	-13.4	Scp-1 Tm shift=6.6*
CC1(C)Nc2ccccc2C(=O)N1c1ccccc1	-7.1	-0.7	-1.2	1.9	-2.8	x	x
Cc1cc(C)c(NC(=O)CN(C)S(=O)(=O)c2ccc3c(c2)n(C)c(=O)c(=O)n3C)c(C)c1	2.1	-0.9	-0.5	1.9	-6.3	-18.1	-14.2
Cc1[nH]c(=O)c(C#N)c(C)c1CCC(=O)Nc1cc(S(C)(=O)=O)ccc1Cl	-2.6	-0.7	-1.5	-1.3	58.1*	1.7	-8.2
Cc1cc(NS(=O)(=O)c2ccc(NC(=O)Cc3cccs3)cc2)no1	1.6	-2.2	1.6	4.8	-6.5	x	x
O=C1CCCN1CCCNC(=S)Nc1ccccc1Cl	0.5	4.8	-0.8	3.2	-5.2	1.0	3.1
Cc1c(C(=O)O)[nH]c2c1C(=O)CC(c1ccccc1)C2 (stereo unspecified)	-3.1	-1.4	0.4	4.9	-10.4	x	x
COc1ccc(-c2c(-c3ccccc3OC)sc3ccccc23)cc1C=O	5.6	-2.4	1.4	-2.4	50.1*	18.9	-7.9
COc1ccc(CN2C(=O)CN(S(C)(=O)=O)CC2(C)C(=O)Nc2ccc3c(c2)OCCO3)cc1OC (stereo unspecified)	-3.6	x	-0.9	x	x	x	x
C=CCn1c(SCC(=O)NC2CC2)nnc1C1CC1	5.6	-1.1	-0.1	-3.2	4.0	x	x

Screens deposited in PubChem by Sanford-Burnham Center for Chemical Genomics.
